Calls of active or inactive are those of the source.
Assays:
[1] = molecular target: Prothrombin (Homo sapiens) (UniProt P00734); test: Inhibition of thrombin in human plasma using Boc-Val-Pro-Arg-AMC as substrate at 25 uM preincubated with enzyme for 15 mins followed by substrate addition and measured for 15 mins by fluorimetric assay; assay type: cell-free; conditions: time 30.0 min
Trypsin (Homo sapiens) = Trypsin (Homo sapiens) (UniProt P07477+P07478+P35030); test: Inhibition of trypsin (unknown origin) using Boc-Val-Pro-Arg-AMC as substrate at 50 uM preincubated with enzyme for 15 mins followed by substrate addition and measured for 15 mins by fluorimetric assay; assay type: protein assay; conditions: time 30.0 min
[2] = molecular target: Genome polyprotein (dengue virus type 2) (UniProt P29990); test: Inhibition of NS2B-NS3 protease in DENV2proHeLa system assessed as inhibition of luciferase signal at 12.5 uM incubated for 24 hrs by luciferase reporter gene assay; assay type: cell-based; conditions: HeLa
Summary of the method: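 Stable DENV2proHeLa cells seeded at 2 × 10⁴/well and dosed immediately, then incubated 24 h at 37 °C. Cells lysed 15 min at room temperature. Luciferase read with coelenterazine (2.75 μM in PBS) injection, luminescence 5 s. Triplicates; percent inhibition calculated relative to untreated control; background from cell-free wells.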

[3] = Cytotoxicity against human HeLa cells assessed as reduction in cell viability incubated for 24 hrs by CellTiter-Blue assay; assay type: cell-based
Summary of the method: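 Viability by CellTiter-Blue in HeLa or Huh-7 cells exposed to compound dilutions. Plates run in parallel with the reporter assay (HeLa) or the virus titer assay (Huh-7).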

[4] = molecular target: Genome polyprotein (dengue virus type 2) (UniProt P29990); test: Inhibition of DENV2 NS2B-NS3 protease expressed in Escherichia coli BL21 lambda(DE3) using FRET substrate preincubated with enzyme for 15 mins in presence of detergent CHAPS followed by substrate addition for 15 mins by fluorescence based analysis; conditions: time 30.0 min
Genome polyprotein = Genome polyprotein (dengue virus type 2, UniProt P29990); test: Inhibition of NS2B-NS3 protease in DENV2proHeLa system assessed as inhibition of luciferase signal incubated for 24 hrs by luciferase reporter gene assay; assay type: cell-based, HeLa
Summary of the method: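 HeLa cells stably carrying the reporter system, 2 × 10⁴ per well, given inhibitor at seeding and held 24 h at 37 °C. Cells lysed 15 min at room temperature. Luciferase read for 5 s after injecting coelenterazine (2.75 μM in PBS). Triplicate wells per concentration; percent inhibition taken against untreated cells. EC50/EC90 from 4-parameter dose-response fit, background from cell-free wells subtracted.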

In the case of `CCCCCCN[C@H](C(=O)NCc1ccc(C(N)=O)cc1)c1ccc(OCc2ccccc2)cc1`, the inhibition [1] is reported as “inactive”, the inhibition (Trypsin (Homo sapiens)) is reported as “inactive” and the inhibition [2] is reported as 19%. The CC50 at 24 h [3] was > 50 µM and the inhibition [4] was “Active”.
For `NC(=O)c1cccc(NC(=O)[C@@H](NC(=O)c2cccc(C(=O)N3CCOCC3)c2)c2ccc(OCc3ccccc3)cc2)c1`, the inhibition [1] was “inactive”, the EC50 (Genome polyprotein) was 23 µM and the inhibition (Trypsin (Homo sapiens)) was “inactive”. The inhibition [2] was 35% and the CC50 at 24 h [3] was > 100 µM.
With `CCCCCC(=O)N[C@H](C(=O)NCc1ccc(C(=O)NN)cc1)c1ccc(OCc2ccccc2)cc1` the inhibition [1] was “inactive”, the inhibition (Trypsin (Homo sapiens)) was “inactive” and the inhibition [4] was “Active”.
In the case of `NC(=O)c1cccc(NC(=O)[C@@H](NC(=O)c2ccc(C(=O)N3CCOCC3)cc2)c2ccc(OCc3ccccc3)cc2)c1`, the inhibition [1] is reported as “inactive”, the EC50 (Genome polyprotein) is reported as 15 µM and the inhibition (Trypsin (Homo sapiens)) is reported as “inactive”. The inhibition [2] was 40% and the CC50 at 24 h [3] was > 100 µM.
With `NCc1ccc(C(=O)N[C@H](C(=O)NCc2ccc(C(N)=O)cc2)c2ccc(OCc3ccccc3)cc2)cc1` the inhibition [1] was “inactive”, the EC50 (Genome polyprotein) was 29 µM and the inhibition (Trypsin (Homo sapiens)) was “inactive”. For the same compound, the inhibition [2] was 24% and the CC50 at 24 h [3] was > 50 µM.
For `CCCCCC(=O)N[C@H](C(=O)Nc1ccc(CO)cc1)c1ccc(OCc2ccccc2)cc1`, the inhibition [1] was “inactive”, the EC50 (Genome polyprotein) was 18 µM and the inhibition (Trypsin (Homo sapiens)) was “inactive”. The inhibition [2] was 48% and the CC50 at 24 h [3] was > 50 µM.
In the case of `CCCC[C@H](NC(C)=O)C(=O)N[C@H](C(=O)NCc1ccc(C(N)=O)cc1)c1ccc(OCc2ccccc2)cc1`, the inhibition [1] is reported as “inactive”, the inhibition (Trypsin (Homo sapiens)) is reported as “inactive” and the inhibition [2] is reported as 16%. For the same compound, the CC50 at 24 h [3] was > 50 µM and the inhibition [4] was “Active”.
With `CCCCCC(=O)N[C@H](C(=O)N1CCCCC1)c1ccc(OCc2ccccc2)cc1` the inhibition [1] was “inactive”, the EC50 (Genome polyprotein) was 13 µM and the inhibition (Trypsin (Homo sapiens)) was “inactive”. The inhibition [2] was 58% and the CC50 at 24 h [3] was 29 µM.
For `CCCCCC(=O)N[C@H](C(=O)NCc1ccc(OC)cc1)c1ccc(OCc2ccccc2)cc1`, the inhibition [1] was “inactive”, the EC50 (Genome polyprotein) was 28 µM and the inhibition (Trypsin (Homo sapiens)) was “inactive”. For the same compound, the inhibition [2] was 35% and the CC50 at 24 h [3] was > 50 µM.
For `CCCCCC(=O)N[C@@H](C(=O)NCc1ccc(C(N)=O)cc1)c1ccc(OCc2ccc(Cl)c(Cl)c2)cc1`, the inhibition [1] was “inactive”, the inhibition (Trypsin (Homo sapiens)) was “inactive” and the inhibition [2] was 19%. For the same compound, the CC50 at 24 h [3] was > 50 µM and the inhibition [4] was “Active”.
With `CCCCCC(=O)N[C@H](C(=O)NCc1ccc(NC(C)=O)cc1)c1ccc(OCc2ccccc2)cc1` the inhibition [1] was “inactive”, the EC50 (Genome polyprotein) was 14 µM and the inhibition (Trypsin (Homo sapiens)) was “inactive”. For the same compound, the inhibition [2] was 55% and the CC50 at 24 h [3] was > 100 µM.
With `CCCCC(=O)N[C@H](C(=O)NCc1ccc(C(N)=O)cc1)c1ccc(OCc2ccccc2)cc1` the inhibition [1] was “inactive”, the EC50 (Genome polyprotein) was 14 µM and the inhibition (Trypsin (Homo sapiens)) was “inactive”. The inhibition [2] was 38% and the CC50 at 24 h [3] was > 100 µM.
In the case of `NC(=O)c1ccc(CNC(=O)[C@@H](NC(=O)Cc2ccc(-c3ccccc3)cc2)c2ccc(OCc3ccccc3)cc2)cc1`, the inhibition [1] is reported as “inactive”, the inhibition (Trypsin (Homo sapiens)) is reported as “inactive” and the inhibition [2] is reported as 25%. For the same compound, the CC50 at 24 h [3] was > 50 µM and the inhibition [4] was “Active”.
With `CCCCCC(=O)N[C@H](C(=O)NCc1ccc(C(N)=O)cc1)c1ccc(OCc2ccc(C(C)(C)C)cc2)cc1` the inhibition [1] was “inactive”, the inhibition (Trypsin (Homo sapiens)) was “inactive” and the inhibition [2] was < 10%. For the same compound, the CC50 at 24 h [3] was > 12.5 µM and the inhibition [4] was “Active”.
With `CCCCCC(=O)N[C@H](C(=O)Nc1ccc(C(N)=O)cc1)c1ccc(OCc2ccccc2)cc1` the inhibition [1] was “inactive”, the EC50 (Genome polyprotein) was 7 µM and the inhibition (Trypsin (Homo sapiens)) was “inactive”. For the same compound, the inhibition [2] was 58% and the CC50 at 24 h [3] was > 12.5 µM.
In the case of `NC(=O)c1cccc(NC(=O)[C@@H](NC(=O)c2ccc(Oc3ccccc3)cc2)c2ccc(Oc3ccccc3)cc2)c1`, the inhibition [1] is reported as “inactive”, the EC50 (Genome polyprotein) is reported as 2.9 µM and the inhibition (Trypsin (Homo sapiens)) is reported as “inactive”. The inhibition [2] was 73% and the CC50 at 24 h [3] was > 50 µM.

Source: ChEMBL document CHEMBL4811254, “Beyond Basicity: Discovery of Nonbasic DENV-2 Protease Inhibitors with Potent Activity in Cell Culture” (J Med Chem, 2021)
